Assay results from ChEMBL document CHEMBL4513216, “Probing the Open Global Health Chemical Diversity Library for Multistage-Active Starting Points for Next-Generation Antimalarials” (ACS Infect Dis, 2020).

experiment: Toxicity liver stage against HepG2, at 10uM; type: cell-based; design: test concentration 10 uM, cell line HepG2-A16-CD81EGFP; settings: human, HepG2-A16-CD81EGFP cells; read-out: INHIBITION
Method in brief: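 Uninfected HepG2-A16-CD81EGFP cells, 3 × 10^3 per well, 1536-well, plated on prespotted compound at 10 μM final, parasite-free screening media added to match infected plates; puromycin 10 μM positive, DMSO 0.5% negative; run in parallel with 48 h PbLuc assay at 37 °C, 5% CO2; viability by CellTiter-Glo luminescence, normalized to controls.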

Row | SMILES | cytotoxicity at 10 µM [%]
1 | CCOC[C@@H]1CC[C@H]2[C@H](CCN2Cc2c(C)noc2C)O1 | 10.5
2 | Cc1ccsc1CN1CC[C@H]2OCC[C@@]2(C(=O)N2CCCO2)C1 | -4
3 | CN(C)c1ccc(C(=O)N(CCO)CC2CC2)c(F)c1 | 5.25
4 | COCCn1cc(NC(=O)NC(C)c2ccc(Cl)s2)cn1 (stereo unspecified) | 7.25
5 | Cc1nnc2n1CCN(C(=O)CN(C)Cc1ccccc1)C2 | -4.56
6 | c1ccc(OCCN2CCC(c3nnc(-c4cccnc4)o3)CC2)cc1 | -27.9
7 | CC[C@@H]1C[C@H](C(F)(F)F)n2nc(C3CCN(S(=O)(=O)CC)CC3)cc2N1 | -28.2
8 | COCCCc1nc(-c2ccc(S(=O)(=O)N3CCCC3)cc2)cs1 | -46.3
9 | Cc1nccn1C1CCCN(C(=O)c2ccc3nncn3c2)C1 (stereo unspecified) | -2.42
10 | Cc1ncoc1C(=O)N1CC[C@@H](O)[C@@H](O)[C@H](N2CCC(F)(F)CC2)C1 | 2.3
11 | O=C(NCc1ccccn1)[C@@H]1COC[C@H]2CN(c3ncccn3)C[C@H]21 | 7.31
12 | Cn1c2ccccc2c2ncn(CCN3CCOCC3)c(=O)c21 | 15.7
13 | Cc1noc(COCC(=O)Nc2ccc(Br)c(C)n2)n1 | 6.19
14 | CCCN(C)C(=O)c1cc(S(=O)(=O)NCC)ccc1C | -0.403
15 | Oc1cc(CC2COCCN(CC3(O)CCOCC3)C2)ncn1 (stereo unspecified) | 8.08
16 | COCCn1cc2c(n1)C(CNCc1nccs1)OCC2 (stereo unspecified) | -0.726
17 | CCc1nnc2ccc(N3CCN(S(=O)(=O)c4ccc(Cl)s4)CC3)nn12 | 5.01
18 | CC(C)(C)CC(=O)NCCCn1cncn1 | -4.34
19 | Cc1cccc(N2CCOCC3(C2)CN(c2cccnc2)C(=O)CO3)n1 (stereo unspecified) | -4.96
20 | CC(=O)Nc1nc(C2CCCN(C(=O)CN(C)C)C2)cs1 (stereo unspecified) | -43.4
21 | O=C(N1CCCC1)N1CCC2(CC(=O)N(c3ccc4c(c3)OCO4)C2)C1 (stereo unspecified) | 9.79

Row | SMILES | cytotoxicity at 10 µM [%]
22 | Nc1cc(N2CCCC(COc3ccc(F)cc3)C2)ncn1 (stereo unspecified) | -0.106
23 | CNC(C(=O)N1CCC(c2nccn2C(C)C)CC1)c1ccccc1 (stereo unspecified) | 0.258
24 | CCc1[nH]c2c(CNc3cc(C)nc(NC)n3)cc(C)cc2c1C | -41
25 | CN(Cc1ccsc1)C(=O)c1cccc(F)c1 | -2.45
26 | Cc1noc(C)c1C(=O)N(C)C(C)c1ccc(S(C)(=O)=O)cc1 (stereo unspecified) | 4.96
27 | CN(Cc1cn2c(n1)CN(C1CCOCC1)CC2)Cc1ccco1 | -64.3
28 | CCn1c(C)cc(C(=O)N2C[C@@H](C(=O)O)[C@H](c3ccccc3C)C2)c1C | -7.71
29 | Cc1cnn(CCC(=O)N2C[C@@H]3CC[C@H]2CN(CC(=O)N(C)C)C3)c1 | -10
30 | CN(C)C(=O)CNS(=O)(=O)c1cc(Br)ccc1F | -47.1
31 | CC(C)N(C)Cc1noc2c1CN(C(=O)c1cnccn1)CC2 | 4.44
32 | CC(C)c1nc(C2CCCN2CCNS(C)(=O)=O)no1 (stereo unspecified) | 3.33
33 | Cn1ncnc1NS(=O)(=O)c1ccccc1 | 8.26
34 | COCCn1ccc2cc(C(=O)N3CCN(S(C)(=O)=O)CC3)ccc21 | -6.63
35 | Cc1cccc(N2CCN(CCC(=O)NCc3nnc[nH]3)CC2)c1 | -6.26
36 | Cn1cc(C(=O)NCC2CCN(C(=O)NC3CC3)CC2)cn1 | 2.05
37 | COc1cccc(S(=O)(=O)CCNCCn2cccn2)c1 | -4.96
38 | COc1ccc(Oc2ncccc2NC(=O)N2CCOCC2C)cc1 (stereo unspecified) | -2.43
39 | COCC(C)NC(=O)c1nnn(-c2ccc(OC)cc2)n1 (stereo unspecified) | 1.87
40 | CC(C)CSCCCNC(=O)C1CCOCC1 | -3.65
41 | COc1cc2c(cc1OC)C(=O)C(Sc1nnc(C)o1)C2 (stereo unspecified) | 0.372
42 | O=C(c1ccncc1)N1CCN(Cc2cccnc2)c2ncccc2C1 | -1.16

Row | SMILES | cytotoxicity at 10 µM [%]
43 | Cc1cnn(CC(C)NCc2nc(-c3ccoc3)no2)c1 (stereo unspecified) | 23.3
44 | Cc1ccc(O)c(C(=O)N2CCCC2c2nncn2CC(C)C)c1 (stereo unspecified) | -3.27
45 | COCc1nc(N(C)C)ncc1C(=O)Nc1cc(C)cc(C)c1 | 6.89
46 | CC(C)n1nnnc1-c1ccc(NC(=O)C(C)(C)C#N)cc1F | -7.36
47 | FC(F)Oc1ccccc1CNCc1cc(Br)c2c(c1)OCO2 | 10.7
48 | Cc1ccc(Cn2cc(Br)c(NS(C)(=O)=O)n2)cc1 | 0.22
49 | N#Cc1cccc(CN(CCO)Cc2ccsc2)c1 | 19.6
50 | Cc1nnc2n1CCN(CCOc1ccccc1C#N)C2 | -4.53
51 | CN(C)c1nc2c(c(N3CCc4ccccc4C3)n1)CCNC2 | 10.9
52 | Cc1csc([C@@H]2C[C@@H]3CCN(C(=O)c4cnccn4)C[C@H]3O2)n1 | 2.08
53 | Cc1ccc(NC2CCN(C(=O)COC3CCCC3)CC2)nn1 | 2.31
54 | CN1CCCN(c2nccc(-c3c[nH]nc3-c3ccncc3)n2)CC1 | -11
55 | OCCN(Cc1ccncc1)CC1(c2ccc(Cl)cc2)CC1 | 9.39
56 | Cc1cccc(CNC2CC(=O)N(CCc3cccc(Cl)c3)C2)n1 (stereo unspecified) | -134
57 | CCn1nc2c(cc1=O)CN(c1ncnc3sccc13)CC2 | 47.5
58 | CCC1=N[C@@]2(CC[C@@H]3CN(Cc4cccc(Cl)c4)C[C@@H]32)C(=O)N1C | -102
59 | CCc1nnc2n1CCN(Cc1csc(NC(C)=O)n1)C2 | -1.45
60 | CN(CCOCC1CC1)C(=O)Cn1cccc(C(F)(F)F)c1=O | -6.96
61 | c1ccc2c(Cc3nnc([C@H]4CCN(CC5CC5)C4)o3)c[nH]c2c1 | 4.73
62 | c1ccc2c(Cc3nnc([C@H]4CCN(C5CCCCC5)C4)o3)c[nH]c2c1 | -0.00726
63 | c1ccc(Cc2nc(C3CC3)nn2-c2ccc3c(c2)OCCO3)nc1 | 2.6

Row | SMILES | cytotoxicity at 10 µM [%]
64 | O=C(c1cc(C2CCCC2)no1)N1CCCCC1 | -3.05
65 | CC(C)COCCNC(=O)NC1CCCN(c2cnn(C)c2)C1 (stereo unspecified) | 9.39
66 | Cc1ccc(CNC(CN2CCN(C)CC2)c2ccccc2)cc1 (stereo unspecified) | 9.19
67 | Cc1ccc(C2CCCN2S(=O)(=O)N(C)Cc2cnn(C)c2)o1 (stereo unspecified) | 15.8
68 | c1cc(CN2CCC(n3cc(CN4CCCC4)nn3)CC2)cs1 | -6.26
69 | CCn1cnnc1C1CCN(C(=O)C(OC)c2ccccc2)CC1 (stereo unspecified) | 5.25
70 | CC(C)(O)CN1CCN(C(=O)c2cc(Cl)cc3cccnc23)CC1 | -7.93
71 | CC1(COc2ccccc2)NCCc2[nH]cnc21 (stereo unspecified) | -0.254
72 | O=C1Nc2ccccc2C12CCN(Cc1ccccn1)CC2 | -3.45
73 | CC(=O)N1CCOC(CNC(=O)c2cccc(CCC(C)(C)O)c2)C1 (stereo unspecified) | 0.303
74 | O=C(NCc1ccco1)[C@@H]1C[C@H]2OCC[C@H]2N(c2ncc(F)cn2)C1 | -0.113
75 | Cc1nn(C)c(N(C)C)c1CNC(C)c1cccc(OC(C)C)c1 (stereo unspecified) | -7.76
76 | CN1CCOC(C)(C(=O)Nc2nccs2)C1 (stereo unspecified) | 4.92
77 | CCC(C)(CC(=O)OC)NC(=O)c1ccc2[nH]ccc2c1 (stereo unspecified) | -2.8
78 | Cc1nn(C)c(C)c1-c1ccnc(N(C)Cc2nc(C(C)C)no2)n1 | 20.6
79 | O=c1ccc2c([nH]1)CCN(S(=O)(=O)c1ccc3c(c1)CCCC3)C2 | -4.63
80 | CC(OCC1CC1)C(=O)Nc1ccn(Cc2ccccc2)n1 (stereo unspecified) | 11.9
81 | Cc1nc(-c2cccc(C(=O)O)c2)c[nH]1 | -3.24
